The source of these data is ChEMBL document CHEMBL1140546, “3,5-Disubstituted quinolines as novel c-Jun N-terminal kinase inhibitors” (Bioorg Med Chem Lett, 2007).

As a reminder, the IC50 is the point on the concentration scale where inhibition reaches its midpoint.

This assay deals with Mitogen-activated protein kinase 10 (Homo sapiens, UniProt P53779). Kind of assay: Inhibition of JNK3 by HTRF assay. In a few lines: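 JNK3 phosphorylation of biotinylated-ATF2, final 0.3 nM JNK3, 0.4 nM substrate, 1 μM ATP. The phospho-Thr71-ATF-2 product is detected with a Europium-cryptate-labeled anti-phospho-Thr71-ATF-2 antibody. IC50 values are means of three experiments.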
On the technique in general: Time-resolved FRET reads energy transfer from a long-lived donor to a nearby acceptor.

Mitogen-activated protein kinase 10, sequence (P53779 whole entry): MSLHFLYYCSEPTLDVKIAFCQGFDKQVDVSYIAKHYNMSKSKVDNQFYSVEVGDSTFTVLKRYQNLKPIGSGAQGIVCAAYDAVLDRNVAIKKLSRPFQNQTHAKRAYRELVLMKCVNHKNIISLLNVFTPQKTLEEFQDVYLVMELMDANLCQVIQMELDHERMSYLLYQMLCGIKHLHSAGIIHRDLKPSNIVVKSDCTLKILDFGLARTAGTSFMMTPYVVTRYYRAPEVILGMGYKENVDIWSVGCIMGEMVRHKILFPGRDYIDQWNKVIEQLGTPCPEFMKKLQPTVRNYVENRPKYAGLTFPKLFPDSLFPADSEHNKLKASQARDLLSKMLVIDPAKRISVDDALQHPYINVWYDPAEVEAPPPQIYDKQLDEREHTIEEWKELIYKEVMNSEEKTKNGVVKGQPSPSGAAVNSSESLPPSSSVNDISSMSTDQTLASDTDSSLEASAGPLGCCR

As to `CS(=O)(=O)Nc1ccc(-c2cnc3ccc4ccncc4c3c2)cc1`, the midpoint of inhibition, the IC50, lay at 930 nM. This lies in the sub-micromolar range.
The compound `c1ccc(-c2cnc3ccc4ccncc4c3c2)cc1` yielded a concentration for half-maximal inhibition (IC50) of 1000 nM.
`c1ccc(-c2ccc(-c3cnc4ccc5ccncc5c4c3)cc2)cc1` came in with a half-maximal inhibitory concentration (IC50) greater than 20000 nM.
The value for `CS(=O)(=O)Nc1ccc(-c2cnc3cccc(Nc4ncccn4)c3c2)cc1` was 480 nM; that for `CS(=O)(=O)N(c1ccc(-c2cnc3ccc4ccncc4c3c2)cc1)S(C)(=O)=O` was 210 nM.
The value for `CS(=O)(=O)Nc1ccc(-c2cnc3cccc(Nc4ccc(Cl)cn4)c3c2)cc1` was 120 nM.
The result for `CC(=O)N(C(C)=O)c1ccc(-c2cnc3ccc4ccncc4c3c2)cc1` reads 1600 nM; that for `c1cc2ccc3ncc(-c4ccc(N5CCOCC5)cc4)cc3c2cn1`, 1300 nM; that for `Nc1ccc(-c2cnc3ccc4ccncc4c3c2)cc1`, 510 nM.
Take `c1cc2ccc3ncc(-c4ccc(-c5ccn[nH]5)cc4)cc3c2cn1`: the IC50 came out at 3600 nM.
The compound `CC(=O)Nc1ccc(-c2cnc3ccc4ccncc4c3c2)cc1` had an IC50 of 530 nM.
The result for `CS(=O)(=O)Nc1ccc(-c2cnc3cccc(Nc4ncccc4Cl)c3c2)cc1` reads 15000 nM.
